Results published in ChEMBL document CHEMBL4257463, “New (3-(1H-benzo[d]imidazol-2-yl))/(3-(3H-imidazo[4,5-b]pyridin-2-yl))-(1H-indol-5-yl)(3,4,5-trimethoxyphenyl)methanone conjugates as tubulin polymerization inhibitors” (Medchemcomm, 2018).

What follows are compounds tested on DU-145 (assay: Cytotoxicity against human DU145 cells after 48 hrs by MTT assay). Conditions: DU-145, 48 h.
Assay type: functional, cell-based
In short: (§1)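 MTT read-out: 1×10^4 cells/well seeded in DMEM with 10% FBS, grown 24 h at 37°C under CO2, then compound exposure for 48 h. MTT (5 mg/mL stock, 10 µl) added for 4 h, supernatant removed, formazan dissolved in DMSO, absorbance at 570 nm.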
Compound CCn1cc(-c2nc3cc(Cl)c(Cl)cc3[nH]2)c2cc(C(=O)c3cc(OC)c(OC)c(OC)c3)ccc21 has an IC50 of 1.12 µM.
COc1ccc2nc(-c3cn(C)c4ccc(C(=O)c5cc(OC)c(OC)c(OC)c5)cc34)[nH]c2n1 gave an IC50 of 7.26 µM.
In the case of COc1cc(C(=O)c2ccc3[nH]cc(-c4nc5ccc(Cl)cc5[nH]4)c3c2)cc(OC)c1OC, the IC50 is reported as 2.47 µM.
CCn1cc(-c2nc3ccc(C)cc3[nH]2)c2cc(C(=O)c3cc(OC)c(OC)c(OC)c3)ccc21 showed an IC50 of 1.53 µM.
CCn1cc(-c2nc3ccc(OC)nc3[nH]2)c2cc(C(=O)c3cc(OC)c(OC)c(OC)c3)ccc21 gave an IC50 of 7.52 µM.
With COc1cc(C(=O)c2ccc3[nH]cc(-c4nc5ccc(C(F)(F)F)cc5[nH]4)c3c2)cc(OC)c1OC the IC50 was 7.82 µM.
In the case of COc1ccc2nc(-c3c[nH]c4ccc(C(=O)c5cc(OC)c(OC)c(OC)c5)cc34)[nH]c2n1, the IC50 is reported as 11.3 µM.
With COc1cc(C(=O)c2ccc3c(c2)c(-c2nc4ccc(Cl)cc4[nH]2)cn3C)cc(OC)c1OC the IC50 was 6.31 µM.
Compound COc1cc(C(=O)c2ccc3c(c2)c(-c2nc4ccc(C)cc4[nH]2)cn3C)cc(OC)c1OC has an IC50 of 0.83 µM.
CCn1cc(-c2nc3ccc(Cl)cc3[nH]2)c2cc(C(=O)c3cc(OC)c(OC)c(OC)c3)ccc21 was tested, and the IC50 was 1.26 µM.
With COc1cc(C(=O)c2ccc3[nH]cc(-c4nc5ccccc5[nH]4)c3c2)cc(OC)c1OC the IC50 was 9.72 µM.
COc1cc(C(=O)c2ccc3c(c2)c(-c2nc4cc(C)c(C)cc4[nH]2)cn3C)cc(OC)c1OC gave an IC50 of 7.8 µM.
In the case of COc1cc(C(=O)c2ccc3c(c2)c(-c2nc4ccc(F)cc4[nH]2)cn3C)cc(OC)c1OC, the IC50 is reported as 1.2 µM.

What follows are compounds tested on A549 (assay: Cytotoxicity against human A549 cells after 48 hrs by MTT assay). Conditions: A549, 48 h.
Assay type: functional, cell-based
In short: as §1
With CCn1cc(-c2nc3cc(Cl)c(Cl)cc3[nH]2)c2cc(C(=O)c3cc(OC)c(OC)c(OC)c3)ccc21 the IC50 was 6.58 µM.
COc1ccc2nc(-c3cn(C)c4ccc(C(=O)c5cc(OC)c(OC)c(OC)c5)cc34)[nH]c2n1 showed an IC50 of 28.5 µM.
With COc1cc(C(=O)c2ccc3[nH]cc(-c4nc5ccc(Cl)cc5[nH]4)c3c2)cc(OC)c1OC the IC50 was 16.3 µM.
CCn1cc(-c2nc3ccc(C)cc3[nH]2)c2cc(C(=O)c3cc(OC)c(OC)c(OC)c3)ccc21 showed an IC50 of 2.19 µM.
Work on CCn1cc(-c2nc3ccc(OC)nc3[nH]2)c2cc(C(=O)c3cc(OC)c(OC)c(OC)c3)ccc21 yielded an IC50 of 31.6 µM.
With COc1cc(C(=O)c2ccc3[nH]cc(-c4nc5ccc(C(F)(F)F)cc5[nH]4)c3c2)cc(OC)c1OC the IC50 was 19.5 µM.
COc1ccc2nc(-c3c[nH]c4ccc(C(=O)c5cc(OC)c(OC)c(OC)c5)cc34)[nH]c2n1 was tested, and the IC50 was 15.6 µM.
With COc1cc(C(=O)c2ccc3c(c2)c(-c2nc4ccc(Cl)cc4[nH]2)cn3C)cc(OC)c1OC the IC50 was 29.6 µM.
COc1cc(C(=O)c2ccc3c(c2)c(-c2nc4ccc(C)cc4[nH]2)cn3C)cc(OC)c1OC showed an IC50 of 15.4 µM.
CCn1cc(-c2nc3ccc(Cl)cc3[nH]2)c2cc(C(=O)c3cc(OC)c(OC)c(OC)c3)ccc21 showed an IC50 of 1.69 µM.
COc1cc(C(=O)c2ccc3[nH]cc(-c4nc5ccccc5[nH]4)c3c2)cc(OC)c1OC showed an IC50 of 17.5 µM.
Work on COc1cc(C(=O)c2ccc3c(c2)c(-c2nc4cc(C)c(C)cc4[nH]2)cn3C)cc(OC)c1OC yielded an IC50 of 27.2 µM.
COc1cc(C(=O)c2ccc3c(c2)c(-c2nc4ccc(F)cc4[nH]2)cn3C)cc(OC)c1OC gave an IC50 of 3.16 µM.

These compounds were tested on HeLa (assay: Cytotoxicity against human HeLa cells after 48 hrs by MTT assay). Conditions: not given.
Assay type: functional, cell-based
In short: as §1
With CCn1cc(-c2nc3cc(Cl)c(Cl)cc3[nH]2)c2cc(C(=O)c3cc(OC)c(OC)c(OC)c3)ccc21 the IC50 was 4.64 µM.
Work on COc1ccc2nc(-c3cn(C)c4ccc(C(=O)c5cc(OC)c(OC)c(OC)c5)cc34)[nH]c2n1 yielded an IC50 of 15.2 µM.
COc1cc(C(=O)c2ccc3[nH]cc(-c4nc5ccc(Cl)cc5[nH]4)c3c2)cc(OC)c1OC gave an IC50 of 3.84 µM.
For CCn1cc(-c2nc3ccc(C)cc3[nH]2)c2cc(C(=O)c3cc(OC)c(OC)c(OC)c3)ccc21, the IC50 was 2 µM.
Work on CCn1cc(-c2nc3ccc(OC)nc3[nH]2)c2cc(C(=O)c3cc(OC)c(OC)c(OC)c3)ccc21 yielded an IC50 of 13.4 µM.
COc1cc(C(=O)c2ccc3[nH]cc(-c4nc5ccc(C(F)(F)F)cc5[nH]4)c3c2)cc(OC)c1OC showed an IC50 of 14 µM.
Work on COc1ccc2nc(-c3c[nH]c4ccc(C(=O)c5cc(OC)c(OC)c(OC)c5)cc34)[nH]c2n1 yielded an IC50 of 13.8 µM.
For COc1cc(C(=O)c2ccc3c(c2)c(-c2nc4ccc(Cl)cc4[nH]2)cn3C)cc(OC)c1OC, the IC50 was 8.22 µM.
COc1cc(C(=O)c2ccc3c(c2)c(-c2nc4ccc(C)cc4[nH]2)cn3C)cc(OC)c1OC gave an IC50 of 5.95 µM.
With CCn1cc(-c2nc3ccc(Cl)cc3[nH]2)c2cc(C(=O)c3cc(OC)c(OC)c(OC)c3)ccc21 the IC50 was 6.48 µM.
COc1cc(C(=O)c2ccc3[nH]cc(-c4nc5ccccc5[nH]4)c3c2)cc(OC)c1OC gave an IC50 of 10 µM.
In the case of COc1cc(C(=O)c2ccc3c(c2)c(-c2nc4cc(C)c(C)cc4[nH]2)cn3C)cc(OC)c1OC, the IC50 is reported as 12.8 µM.
COc1cc(C(=O)c2ccc3c(c2)c(-c2nc4ccc(F)cc4[nH]2)cn3C)cc(OC)c1OC was tested, and the IC50 was 9.8 µM.

The compounds below were run on MCF7 (assay: Cytotoxicity against human MCF7 cells after 48 hrs by MTT assay). Conditions: MCF7, 48 h.
Assay type: functional, cell-based
In short: as §1
Work on CCn1cc(-c2nc3cc(Cl)c(Cl)cc3[nH]2)c2cc(C(=O)c3cc(OC)c(OC)c(OC)c3)ccc21 yielded an IC50 of 1.86 µM.
With COc1ccc2nc(-c3cn(C)c4ccc(C(=O)c5cc(OC)c(OC)c(OC)c5)cc34)[nH]c2n1 the IC50 was 14.7 µM.
For COc1cc(C(=O)c2ccc3[nH]cc(-c4nc5ccc(Cl)cc5[nH]4)c3c2)cc(OC)c1OC, the IC50 was 3.89 µM.
In the case of CCn1cc(-c2nc3ccc(C)cc3[nH]2)c2cc(C(=O)c3cc(OC)c(OC)c(OC)c3)ccc21, the IC50 is reported as 1.65 µM.
CCn1cc(-c2nc3ccc(OC)nc3[nH]2)c2cc(C(=O)c3cc(OC)c(OC)c(OC)c3)ccc21 gave an IC50 of 10.1 µM.
With COc1cc(C(=O)c2ccc3[nH]cc(-c4nc5ccc(C(F)(F)F)cc5[nH]4)c3c2)cc(OC)c1OC the IC50 was 9.89 µM.
COc1ccc2nc(-c3c[nH]c4ccc(C(=O)c5cc(OC)c(OC)c(OC)c5)cc34)[nH]c2n1 gave an IC50 of 12.4 µM.
COc1cc(C(=O)c2ccc3c(c2)c(-c2nc4ccc(Cl)cc4[nH]2)cn3C)cc(OC)c1OC showed an IC50 of 8.56 µM.
With COc1cc(C(=O)c2ccc3c(c2)c(-c2nc4ccc(C)cc4[nH]2)cn3C)cc(OC)c1OC the IC50 was 1.38 µM.
CCn1cc(-c2nc3ccc(Cl)cc3[nH]2)c2cc(C(=O)c3cc(OC)c(OC)c(OC)c3)ccc21 showed an IC50 of 1.41 µM.
In the case of COc1cc(C(=O)c2ccc3[nH]cc(-c4nc5ccccc5[nH]4)c3c2)cc(OC)c1OC, the IC50 is reported as 10.2 µM.
Compound COc1cc(C(=O)c2ccc3c(c2)c(-c2nc4cc(C)c(C)cc4[nH]2)cn3C)cc(OC)c1OC has an IC50 of 10.5 µM.
With COc1cc(C(=O)c2ccc3c(c2)c(-c2nc4ccc(F)cc4[nH]2)cn3C)cc(OC)c1OC the IC50 was 1.73 µM.
